# Screens deposited in PubChem by Sanford-Burnham Center for Chemical Genomics.
# CXCR6 block = blocks human CXCR6 beta-arrestin recruitment. O00574. CHO-K1 PathHunter CXCR6 beta-arrestin, luminescence. inhibition, % at 20 µM. actives 0.36% (n = 360,000). AID 602244; in the data active = inhibition above about 34%, passing the limit was not always enough;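 also: antagonist mode with CXCL16 agonist at 10 nM final; 0% = 10 nM CXCL16 with DMSO and 100% = unstimulated wells without agonist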
# Target sequence (O00574 whole entry, looked up): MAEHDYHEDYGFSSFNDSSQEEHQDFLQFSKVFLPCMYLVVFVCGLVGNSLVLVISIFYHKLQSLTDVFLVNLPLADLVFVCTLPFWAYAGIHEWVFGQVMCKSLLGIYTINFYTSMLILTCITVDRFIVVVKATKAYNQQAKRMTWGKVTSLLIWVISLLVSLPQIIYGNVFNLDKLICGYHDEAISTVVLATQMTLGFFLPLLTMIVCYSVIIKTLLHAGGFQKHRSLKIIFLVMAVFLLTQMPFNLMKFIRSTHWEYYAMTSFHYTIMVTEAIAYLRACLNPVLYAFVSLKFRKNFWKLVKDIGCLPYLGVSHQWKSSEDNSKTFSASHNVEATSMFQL
# EBI2 block = EBI2 (human) antagonism. P32249. inhibition, % at 5 µM. EBI2 beta-arrestin recruitment, luminescence, 7a,25-OHC stimulated. actives 0.81% (n = 360,000); in the data active = inhibition above about 38%;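 also: enzyme fragment complementation signal reports receptor beta-arrestin coupling in cells; 0% = agonist plus DMSO wells and 100% = wells without agonist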
# APJ ag = activates the human apelin receptor APJ; actives 0.11% (n = 330,000); CHO-K1 APJ PathHunter beta-arrestin, luminescence; 0% DMSO wells, 100% apelin; P35414; activation, % at 20 µM;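 active = activation more than six SD over the plate average, tested at 20 µM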;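 also: 0% = DMSO alone and 100% = apelin-13 at 10 nM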
# Target sequence (P35414 whole entry, looked up): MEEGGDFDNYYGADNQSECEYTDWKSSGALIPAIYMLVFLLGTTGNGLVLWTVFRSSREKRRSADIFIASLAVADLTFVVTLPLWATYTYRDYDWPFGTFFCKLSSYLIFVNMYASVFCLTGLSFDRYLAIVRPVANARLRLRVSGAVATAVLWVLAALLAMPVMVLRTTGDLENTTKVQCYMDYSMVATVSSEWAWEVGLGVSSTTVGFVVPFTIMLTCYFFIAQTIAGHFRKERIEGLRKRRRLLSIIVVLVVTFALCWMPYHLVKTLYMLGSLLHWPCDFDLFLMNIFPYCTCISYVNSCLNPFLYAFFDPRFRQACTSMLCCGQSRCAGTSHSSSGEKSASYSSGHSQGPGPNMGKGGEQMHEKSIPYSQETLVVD
#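 Material: engineered CHO-K1 APJ arrestin reporter cells; amount: 1000 CHO-K1 reporter cells seeded per well; incubation: compound stimulation 90 min at 25 °C, detection 60 min; signal: luminescent beta-gal fragment complementation, chemiluminescent substrate; read-out basis: APJ agonist activity; controls: DMSO-only wells as negative, 10 nM Apelin-13 as positive control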
# APJ antag = APJ receptor antagonism. AID 2521. CHO-K1 APJ beta-arrestin complementation, luminescence. inhibition, % at 20 µM. actives 0.32% (n = 330,000);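 active = inhibition above about 40% at 20 µM, limit read from the data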;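 also: cells challenged with 10 nM apelin-13 agonist together with compound; plate controls were apelin-13 plus DMSO wells for no effect and DMSO wells lacking apelin-13 for full effect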
# CCR6 antagonist = antagonists of human CCR6 receptor; actives 0.49% (n = 340,000); P51684; inhibition, % at 20 µM; CHO-K1 CCR6 PathHunter beta-arrestin, luminescence, CCL20-stimulated;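 active = compounds whose inhibition of the agonist-driven luminescence signal at 20 µM reaches about 50%, limit read from the data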;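 also: cells stimulated with CCL20 at 14 nM final; plate controls were DMSO with CCL20 for no effect and DMSO without agonist for full effect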
# APJ antag conf = confirmation of human APJ apelin receptor antagonists; shares compounds with APJ antag; APJ beta-arrestin recruitment, luminescence, antagonist mode; inhibition, % at 20 µM; actives 66% (n = 950); AID 2766; in the data active = inhibition above about 50%
# CXCR6 confirm = CXCR6 antagonism confirmation, single concentration; shares compounds with CXCR6 block; CHO-K1 CXCR6 PathHunter beta-arrestin, luminescence; inhibition, % at 20 µM; actives 65% (n = 700);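 active = mean inhibition over four retests above 40%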;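 also: receptor stimulated with 10 nM CXCL16 agonist; beta-galactosidase fragment complementation upon beta-arrestin recruitment to receptor; plate controls were CXCL16 plus DMSO for no effect and DMSO without CXCL16 for full effect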
# EBI2 antag conf = confirmation of human EBI2 receptor antagonists | shares compounds with EBI2 block | EBI2 beta-arrestin luminescence, 7a,25-OHC antagonism | inhibition, % at 5 µM | actives 29% (n = 2,400) | AID 651997;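 active = inhibition of at least 50%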
# EBI2 ag = EBI2 agonism counter-screen. shares compounds with EBI2 block. EBI2-expressing cells, agonist mode, luminescence, 60 min; 0% vehicle, 100% 7α,25-dihydroxycholesterol control. activation, % at 5 µM. 2,400 tested, under 10 active. AID 652000;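 active = activation of at least 50%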
# bGal counter = inhibits E. coli beta-galactosidase, counter-screen for EBI2 antagonists | purified beta-galactosidase, luminescent Galacton Star, 15 min | actives 1% (n = 2,400) | AID 652176 | inhibition, % at 5 µM | shares compounds with EBI2 block;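 active = replicate-average signal at least 3 plate SD below neutral wells, shown as high inhibition, flagging enzyme-inhibiting false positives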;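 also: 0% = DMSO wells with enzyme and 100% = wells lacking enzyme; higher means stronger loss of beta-gal luminescence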
# * = called active by the depositor; · = not tested or not shown. In the library only some 1.5% were active in any assay of this set; here they are far more common.
SMILES,CXCR6 block,EBI2 block,APJ ag,APJ antag,CCR6 antagonist,EBI2 antag conf,EBI2 ag,bGal counter,others
N#Cc1ccc(OCC(=O)N2CCN(Cc3ccc4c(c3)OCO4)CC2)cc1,-2,35,-2,-3,20,·,·,·,
COc1ccc(-n2nnnc2C(CCSC)N2CCC(n3c(=O)[nH]c4ccccc43)CC2)cc1 (stereo not given),2,-23,·,·,·,·,·,·,
CCN1/C(=C\C=C\C2=[N+](CC)c3ccccc3C2(C)C)C(C)(C)c2ccccc21,63*,6,-18,54*,61*,·,·,·,APJ antag conf=106*
COC(=O)C1=C(c2ccccc2OCc2ccccc2)C[C@@H]2CC[C@H]1N2C(=O)NCc1ccc(N(C)C)cc1,10,5,-2,5,17,·,·,·,
COC(=O)C1=C(c2ccccc2OCc2ccccc2)C[C@@H]2CC[C@H]1N2C(=O)NCc1ccc(Cl)cc1,12,44*,-1,14,20,20,-1,-5,
CCCCn1c(N)c(C(=O)OCC2CCCO2)c2nc3ccccc3nc21 (stereo not given),2,2,-5,19,11,·,·,·,
Cc1ccc(OCC(=O)N2CCN(Cc3ccc([N+](=O)[O-])cc3)CC2)cc1,-13,94*,-1,2,4,71*,1,11,
COc1ccc(OCC(=O)N2CCN(Cc3ccc(SC)cc3)CC2)cc1,-4,71*,-3,8,2,50*,0,-3,
COC(=O)C1=C(c2ccc(-c3ccccc3)c(F)c2)C[C@@H]2CC[C@H]1N2C(=O)NCCc1ccccc1,2,44*,0,0,0,20,0,5,
COC(=O)C1=C(C(=O)OC)C2OC1c1cc3ccccc3cc12,85*,31,·,·,109*,·,·,·,CXCR6 confirm=91*
Clc1cccc(N2Cc3cc(-c4ccccc4)ccc3-n3nncc3C2)c1,14,26,·,·,·,·,·,·,
O=C(COc1ccc(Br)cc1)N1CCN(Cc2ccc3c(c2)OCO3)CC1,-5,92*,-1,-8,10,70*,0,-9,
Cc1cc(C)c(S(=O)(=O)N2Cc3ccccc3-n3nncc3C2)c(C)c1,3,2,·,·,·,·,·,·,
CC(=O)Nc1ccc(OC(=O)N(C)c2ccc(C)cc2)cc1,-9,-10,-3,5,3,·,·,·,
COc1ccc(N2C(=O)/C(=C/C=C/c3ccccc3[N+](=O)[O-])C(=O)NC2=S)cc1,·,·,2,-1,59*,·,·,·,
CCC(=O)c1cn(Cc2ccccc2)c2ccccc12,3,-1,-5,-20,25,·,·,·,
CSc1ccc(CN2CCN(C(=O)COc3ccc(C)cc3)CC2)cc1,0,92*,4,-1,7,71*,2,-4,
COc1ccc(OCC(=O)N2CCN(C3CCC(c4ccccc4)CC3)CC2)cc1 (stereo not given),6,85*,-3,17,6,63*,0,-11,
CC(C)NS(=O)(=O)c1ccc(OCC(=O)N2CCN(Cc3ccccc3)CC2)cc1,6,5,5,-3,7,·,·,·,
O=C(COc1ccccc1)N1CCN(CC2CC=CCC2)CC1 (stereo not given),1,68*,2,1,8,34,0,8,
O=C(C1CCN(c2nc3ccc(Br)cc3s2)CC1)N1CCC2(CC1)OCCO2,5,56*,-1,-3,12,12,0,0,
C/C1=C\[C@@H](C)C/C=C/[C@H]2[C@@H]3O[C@]3(C)[C@@H](C)[C@H]3[C@H](Cc4c[nH]c5ccccc45)NC(=O)[C@]32C(=O)/C=C/C(=O)[C@@H]1O,-1,-44,-1,9,43,·,·,·,
Cc1ccc(OCC(=O)N2CCN(Cc3ccc4c(c3)OCO4)CC2)cc1C,-3,71*,-3,0,-3,57*,0,-13,
C[C@H](CO)N1C[C@H](C)[C@H](CN(C)C(=O)Oc2ccccc2)OCc2cnnn2CCCC1=O,2,-5,·,·,·,·,·,·,
Nc1c(Br)cc2c3c(cccc13)-c1ccccc1-2,·,·,·,·,2,·,·,·,
SMILES,CXCR6 block,EBI2 block,APJ ag,APJ antag,CCR6 antagonist,EBI2 antag conf,EBI2 ag,bGal counter,others
C=CCN1C(=O)NC(=O)/C(=C\c2ccc(-c3ccccc3[N+](=O)[O-])o2)C1=O,15,8,-3,-1,21,·,·,·,
CCCCn1c(N)c(C(=O)OCCOC)c2nc3ccccc3nc21,7,8,-9,31,19,·,·,·,
CCCCn1c(NS(=O)(=O)c2ccc(C)cc2)c(C(=O)OCC)c2nc3ccccc3nc21,-3,4,-14,65*,59*,·,·,·,APJ antag conf=-4
O=c1c(C=NCCN2CCNCC2)c(O)n(C2CCCCC2)c(=O)n1C1CCCCC1,-7,7,-2,15,-18,·,·,·,
CCOC(=O)CNC(=O)N1Cc2ccccc2-n2nncc2C1,0,-7,·,·,·,·,·,·,
CC(C)CCn1c(N)c(C(=O)OCC2CCCO2)c2nc3ccccc3nc21 (stereo not given),23,7,-4,50*,14,·,·,·,APJ antag conf=53*
COc1ccc(OCC(=O)N2CCN(Cc3c[nH]c4ccccc34)CC2)cc1,1,47*,·,·,-11,29,2,2,
COc1ccc(-n2nnnc2C(c2cccs2)N2CCC(n3c(=O)[nH]c4ccccc43)CC2)cc1 (stereo not given),6,-15,·,·,·,·,·,·,
O=C1C=CC(=O)C2C1C1(Cl)C(Cl)=C(Cl)C2(Cl)C1(Cl)Cl (stereo not given),-18,-4,·,·,11,·,·,·,
COc1cc2c(c(OC)c1OC)-c1ccc(SC)c(=O)cc1C(NC(C)=O)CC2 (stereo not given),-4,-14,·,·,6,·,·,·,
O=[N+]([O-])c1c(Cl)c(Cl)c(Cl)c(Cl)c1Cl,-17,-19,·,·,-11,·,·,·,
Cc1ccc(OCC(=O)N2CCN(Cc3ccc4c(c3)OCO4)CC2)cc1,-2,88*,-1,-26,-2,61*,0,10,
C[C@H](CO)N1C[C@H](C)[C@@H](CN(C)C(=O)Oc2ccccc2)OCc2cnnn2CCCC1=O,4,-7,·,·,·,·,·,·,
COC(=O)C1=C(c2ccc(OCc3ccccc3)cc2)C[C@@H]2CC[C@H]1N2C(=O)NCc1ccccc1C(F)(F)F,8,63*,·,·,·,23,-1,7,
CN1CCN(C(=O)COc2ccc3ccccc3c2)CC1,0,53*,1,28,13,31,-1,-7,
